Assay results reported in ChEMBL document CHEMBL4699557, “Structure activity relationship of novel antiviral nucleosides against Enterovirus A71” (Bioorg Med Chem Lett, 2020).
Calls of active or inactive are those of the source. No cut-off for these calls is given here.

Experiments:
Enterovirus A71 [1] = assay: microbe, parasite or virus in culture; type: functional, organism-based; conditions: Enterovirus A, Tainin/4643/98, Vero 76, 72 h
in vitro [2] = conditions: monkey, Vero 76 cells
in vitro [3] = conditions: monkey, Vero 76 cells; remark: listed apart in the source
Vero 76 [4] = assay: (§1) Cytotoxicity against monkey Vero 76 cells by neutral red uptake assay; type: cell-based; conditions: chlorocebus sabaeus, vero 76
Enterovirus A71 [5] = assay: microbe, parasite or virus in culture; type: functional, organism-based, Tainin/4643/98, Vero 76; conditions: Enterovirus A; for EC50: Tainin/4643/98, Vero 76, 72 h
Vero 76 [6] = assay: (§2) Cytotoxicity against monkey Vero 76 cells by microscopic analysis; type: cell-based; conditions: chlorocebus sabaeus, vero 76
Coxsackievirus [7] = assay: Antiviral activity against Coxsackie virus B3 HA 201 933 infected in Vero 76 cells assessed as reduction in virus-induced cytopathic effect by neutral red uptake assay; type: functional, organism-based; conditions: B3 HA 201 933, Vero 76
Method in brief: (§3)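 Cell-based inhibition of virus replication. Vero 76 cells for Coxsackie B3 and poliovirus 1; RD cells for enterovirus 68. Two read-outs: visual scoring of virus yield reduction and neutral red uptake for cytopathic effect. EC50 is reported, and EC90 for some visual values.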

enterovirus D68 [8] = assay: Antiviral activity against Enterovirus D68 US/KY/14-18953 infected in RD cells assessed as reduction in virus yield by visual inspection method; type: functional, organism-based; conditions: Enterovirus D, US/KY/14-18953, RD
Method in brief: as §3

RD [9] = assay: Cytotoxicity against human RD cells by neutral red uptake assay; type: cell-based
Coxsackievirus [10] = assay: Antiviral activity against Coxsackie virus B3 HA 201 933 infected in Vero 76 cells assessed as reduction in virus yield by visual inspection method; type: functional, organism-based; conditions: B3 HA 201 933, Vero 76
Method in brief: as §3

RD [11] = assay: Cytotoxicity against human RD cells by microscopic based visual inspection method; type: cell-based
Poliovirus 1 [12] = assay: Antiviral activity against Poliovirus 1 Mahoney infected in monkey Vero 76 cells assessed as reduction in virus-induced cytopathic effect by neutral red uptake assay; type: functional, organism-based; conditions: Enterovirus C
Method in brief: as §3

Poliovirus 1 [13] = assay: Antiviral activity against Poliovirus 1 Mahoney infected in monkey Vero 76 cells assessed as reduction in virus yield by visual inspection method; type: functional, organism-based; conditions: Enterovirus C
Method in brief: as §3

enterovirus D68 [14] = assay: Antiviral activity against Enterovirus D68 US/KY/14-18953 strain infected in RD cells assessed as reduction in virus-induced cytopathic effect by neutral red uptake assay; type: functional, organism-based; conditions: Enterovirus D, US/KY/14-18953, RD
Method in brief: as §3

Tacaribe virus = assay: Antiviral activity against Tacaribe virus; type: functional, organism-based; conditions: Mammarenavirus tacaribeense
[15] = molecular target: 5-hydroxytryptamine receptor 2B (Homo sapiens, UniProt P41595); assay: Binding affinity to 5HT2B (unknown origin)
Sequence of 5-hydroxytryptamine receptor 2B (P41595 whole entry): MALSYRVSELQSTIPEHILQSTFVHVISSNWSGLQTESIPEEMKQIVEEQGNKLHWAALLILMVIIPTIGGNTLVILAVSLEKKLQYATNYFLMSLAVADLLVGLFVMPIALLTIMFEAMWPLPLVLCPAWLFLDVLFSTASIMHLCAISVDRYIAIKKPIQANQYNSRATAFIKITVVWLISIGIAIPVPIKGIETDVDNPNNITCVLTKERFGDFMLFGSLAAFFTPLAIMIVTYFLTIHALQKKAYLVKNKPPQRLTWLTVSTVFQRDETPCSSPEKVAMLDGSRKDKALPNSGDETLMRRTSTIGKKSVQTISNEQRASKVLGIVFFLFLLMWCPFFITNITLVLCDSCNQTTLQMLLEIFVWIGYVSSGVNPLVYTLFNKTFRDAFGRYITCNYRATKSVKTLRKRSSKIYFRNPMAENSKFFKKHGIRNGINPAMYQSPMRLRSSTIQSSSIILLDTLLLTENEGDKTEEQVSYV

[16] = Inhibition of capsid protein VP1 in Enterovirus 71; design: species or system Enterovirus A71
[17] = Selectivity index, ratio of CC50 for human RD cells to EC50 for Enterovirus D68 US/KY/14-18953 by neutral red uptake assay; type: toxicity; conditions: read-out: Ratio CC50/EC50
Method in brief: (§4)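 Selectivity index calculated as CC50/EC50, both from the same cell line and the same read-out (visual or neutral red).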

[18] = test system: Respiratory syncytial virus; assay: Antiviral activity against Respiratory syncytial virus; type: functional, organism-based
[19] = Selectivity index, ratio of CC50 for human RD cells to EC50 for Enterovirus D68 US/KY/14-18953 strain; type: toxicity
Method in brief: as §4

Enterovirus A71 [20] = assay: Antiviral activity against Enterovirus 71; type: functional, organism-based; conditions: Enterovirus A
[21] = as §1; type: cell-based; conditions: chlorocebus sabaeus, Vero 76 cells
[22] = as §2; type: cell-based; conditions: chlorocebus sabaeus, Vero 76 cells
[23] = Selectivity index, ratio of CC50 for monkey Vero 76 cells to EC50 for Poliovirus 1 Mahoney; type: toxicity; conditions: read-out: Ratio CC50/EC50
Method in brief: as §4

[24] = Selectivity index, ratio of CC50 for monkey Vero 76 cells to EC50 for Poliovirus 1 Mahoney by neutral red uptake assay; type: toxicity; conditions: read-out: Ratio CC50/EC50
Method in brief: as §4

[25] = Selectivity index, ratio for CC50 of monkey Vero 76 cells to EC50 for Coxsackie virus B3 HA 201 933 by neutral red uptake assay; type: toxicity; conditions: read-out: Ratio CC50/EC50
Method in brief: as §4

[26] = Selectivity index, ratio for CC50 of monkey Vero 76 cells to EC50 for Coxsackie virus B3 HA 201 933 by visual inspection method; type: toxicity; conditions: read-out: Ratio CC50/EC50
Method in brief: as §4

Row | SMILES | EC50 (Enterovirus A71 [1]) | selectivity ratio (in vitro [2]) | selectivity ratio (in vitro [3]) | CC50 (Vero 76 [4]) | EC50 (Enterovirus A71 [5]) | CC50 (Vero 76 [6]) | other results
1 | CC(C)[C@@H](Nc1nc(Cl)nc2c1ncn2[C@H]1[C@H](O)[C@H](O)[C@]2(CCl)C[C@H]12)C1CC1 | 3.9 µM | 6.9 | 7.4 | 27 µM | 4.3 µM | 32 µM | 
2 | CC(C)[C@@H](Nc1nc(Cl)nc2c1ncn2[C@H]1[C@H](O)[C@H](O)[C@]2(CO)C[C@H]12)C1CC1 | 9.1 µM |  |  | 24 µM |  | 24 µM | EC50 (Coxsackievirus [7]): 16 µM; EC50 (enterovirus D68 [8]): 32 µM; CC50 (RD [9]): > 100 µM; EC50 (Coxsackievirus [10]): 16 µM; CC50 (RD [11]): > 100 µM; EC90 (Enterovirus A71 [5]; Tainin/4643/98, Vero 76, time 72 hrs): 7.7 µM; EC50 (Poliovirus 1 [12]): 27 µM; EC50 (Poliovirus 1 [13]): 28 µM; EC50 (enterovirus D68 [14]): 32 µM
3 | CC(C)[C@@H](Nc1nc(Cl)nc2c1ncn2[C@H]1[C@H](O)[C@H](O)[C@@H]2C[C@@H]21)C1CC1 | 12 µM | > 4.2 | > 3.1 | > 50 µM | 16 µM | > 50 µM | 
4 | OC[C@@]12C[C@@H]1[C@@H](n1cnc3c(NC(C4CC4)C4CC4)nc(Cl)nc31)[C@H](O)[C@@H]2O |  |  |  | 68 µM |  | > 100 µM | Activity (Tacaribe virus): inactive
5 | CC(C)[C@@H](Nc1nc(I)nc2c1ncn2[C@H]1[C@H](O)[C@H](O)[C@]2(CO)C[C@H]12)C1CC1 | 20 µM | 2.3 | 5.6 | 46 µM | 18 µM | 100 µM | Ki [15]: 0.17 µM
6 | CCn1nnc(-c2ccc(OCCC(C)CCN3CCN(c4ccncc4)C3=O)cc2)n1 (stereo not drawn) |  |  |  |  |  |  | IC50 [16]: 0.0008 µM
7 | CCOC(=O)c1ccc(OCCC2CCN(c3ccc(C)nn3)CC2)cc1 [PIRODAVIR] | 0.57 µM | 30 | > 31 | 17 µM | 0.86 µM | > 27 µM | 
8 | O[C@@H]1[C@H](O)[C@@H]2C[C@@H]2[C@H]1n1cnc2c(NC(C3CC3)C3CC3)nc(Cl)nc21 | 3.4 µM | 10 | > 28 | 34 µM | 3.6 µM | > 100 µM | EC90 (enterovirus D68 [8]): 15 µM; selectivity ratio [17]: 4.4; CC50 (RD [9]): 41 µM; Activity [18]: inactive; CC50 (RD [11]): 41 µM; selectivity ratio ([19]; read-out: Ratio): 2.7; EC50 (enterovirus D68 [14]): 9.3 µM
9 | OC[C@H]1O[C@@H](n2cnc3c(NCc4cccc(C(F)(F)F)c4)ncnc32)[C@H](O)[C@@H]1O |  |  |  |  |  |  | EC50 (Enterovirus A71 [20]): 0.068 µM
10 | CC(C)[C@@H](Nc1nc(Cl)nc2c1ncn2[C@H]1[C@H](O)[C@H](O)[C@]2(CF)C[C@H]12)C1CC1 | 3 µM | 11 | 10 | 33 µM |  | 36 µM | EC90 (enterovirus D68 [8]): 7.7 µM; selectivity ratio [17]: 2.6; CC50 (RD [9]): 42 µM; CC50 (RD [11]): 42 µM; selectivity ratio ([19]; read-out: Ratio): 5.4; Ki [15]: 0.934 µM; EC50 (enterovirus D68 [14]): 16 µM
11 | CC(C)[C@@H](Nc1nc(Cl)nc2c1ncn2[C@H]1[C@H](O)[C@H](O)[C@]2(CN=[N+]=[N-])C[C@H]12)C1CC1 | 4.8 µM | 6.7 | 6 | 32 µM | 5.3 µM | 32 µM | 
12 | OC[C@@]12C[C@@H]1[C@@H](n1cnc3c(N[C@H](C4CCC4)C4CC4)nc(Cl)nc31)[C@H](O)[C@@H]2O | 9.3 µM | 1.5 | > 3.1 | 14 µM | 16 µM | > 50 µM | 
13 | OC[C@@]12C[C@@H]1[C@@H](n1ccc3c(NC(C4CCC4)C4CCC4)nc(Cl)nc31)[C@H](O)[C@@H]2O |  | 3.6 | > 3.1 |  | 32 µM |  | CC50 [21]: 86 µM; CC50 [22]: > 100 µM
14 | CC(C)S(=O)(=O)n1c(N)nc2ccc(/C(=N/O)c3ccccc3)cc21 [ENVIROXIME] |  |  |  |  |  |  | EC50 (Coxsackievirus [7]): < 0.01 µM; EC50 (enterovirus D68 [8]): 0.032 µM; selectivity ratio [23]: > 670; selectivity ratio [17]: 47; selectivity ratio [24]: > 490; CC50 (RD [9]): 1.5 µM; EC50 (Coxsackievirus [10]): < 0.01 µM; CC50 (RD [11]): 4.2 µM; selectivity ratio ([19]; read-out: Ratio CC50/EC50): 130; EC50 (Poliovirus 1 [12]): < 0.01 µM; EC50 (Poliovirus 1 [13]): 0.015 µM; EC50 (enterovirus D68 [14]): 0.032 µM; selectivity ratio [25]: > 450; selectivity ratio [26]: > 1000
15 | O[C@@H]1[C@H](O)[C@@H]2C[C@@H]2[C@H]1n1cnc2c(N[C@H](CC3CC3)C3CC3)nc(Cl)nc21 | 8.1 µM | 1.2 | > 2.4 | 9.9 µM | 21 µM |  | 
